Each block holds one substance with its values, some of them ahead of it.
How the values were obtained:
[1] = target: natriuretic peptide clearance receptor (NPRC), tagged with green fluorescence protein (UniProt P17342); assay: AlphaScreen or HTRF
[2] = test system: parental HEK293 cells; assay: cGMP generation in parental; type: cell-based, human; conditions: levels similar to vehicle treatment (Supplemental Figure 2)
Procedure, shortened: (§1)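 HEK293 cells stably expressing human pGC-A or pGC-B, or parental cells, were kept in DMEM with 10% FBS and 250 ug/ml G418. Cells were grown overnight to 80–90% confluency. They were treated for 10 min with serial concentrations (10−10 to 10−6 M) in HBSS containing 0.1% BSA, 2 mM HEPES and 0.5 mM IBMX; buffer alone served as vehicle. After a PBS wash and lysis in 0.1 M HCl, intracellular cGMP was measured by ELISA.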

[3] = Blood pressure and renal function with acute IV infusion; type: in vivo, Fischer rats; conditions: mean ± SEM, n=4/group; for UV (urine flow): 60 min clearance; for UNaV (urinary sodium excretion rate): flame photometry; for GFR (glomerular filtration rate): inulin clearance; for ΔMAP (change in mean arterial pressure): normal rats
Procedure, shortened: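 Male Fischer rats (about 2 months, 200–250 g) under isoflurane (2–3% in oxygen) had jugular vein, carotid artery and bladder catheters. After 30 min equilibration with IV inulin and saline, test compound or 0.9% saline vehicle was infused IV with inulin for 75 min, including a 15 min lead-in. BP was recorded and urine collected over a 60 min clearance period. Urinary sodium was measured by flame photometry and inulin by anthrone; GFR was taken from inulin clearance. n=4/group.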

[4] = Plasma CNP-like levels; type: in vivo, Fischer rats; conditions: low, medium and high dose (4.55, 45.5, 455 pmol/kg/min) IV infusion 75 min, normal rats, RIA, n=4/group
Procedure, shortened: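 They then received a 75 min continuous IV infusion (15 min lead-in) of native peptide, analogue or 0.9% saline vehicle with inulin. Infusion rate was weight-adjusted. Blood was taken after the 60 min clearance period. A non-equilibrium RIA used a CNP-sequence antibody (standard curve 0.5–128 pg; <1% cross-reactivity with ANP, BNP).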

[5] = target: T1, human pGC-B receptor (Homo sapiens, UniProt P20594); assay: cGMP generation in HEK293 cells overexpressing human pGC-B; type: cell-based; conditions: 10 min; for cGMP generation in HEK293 pGC-B cells compared to vehicle: 10^−8.5 to 10^−6 M, 0.5 mM IBMX, intracellular cGMP ELISA, triplicate
T1 sequence (P20594 23-1047): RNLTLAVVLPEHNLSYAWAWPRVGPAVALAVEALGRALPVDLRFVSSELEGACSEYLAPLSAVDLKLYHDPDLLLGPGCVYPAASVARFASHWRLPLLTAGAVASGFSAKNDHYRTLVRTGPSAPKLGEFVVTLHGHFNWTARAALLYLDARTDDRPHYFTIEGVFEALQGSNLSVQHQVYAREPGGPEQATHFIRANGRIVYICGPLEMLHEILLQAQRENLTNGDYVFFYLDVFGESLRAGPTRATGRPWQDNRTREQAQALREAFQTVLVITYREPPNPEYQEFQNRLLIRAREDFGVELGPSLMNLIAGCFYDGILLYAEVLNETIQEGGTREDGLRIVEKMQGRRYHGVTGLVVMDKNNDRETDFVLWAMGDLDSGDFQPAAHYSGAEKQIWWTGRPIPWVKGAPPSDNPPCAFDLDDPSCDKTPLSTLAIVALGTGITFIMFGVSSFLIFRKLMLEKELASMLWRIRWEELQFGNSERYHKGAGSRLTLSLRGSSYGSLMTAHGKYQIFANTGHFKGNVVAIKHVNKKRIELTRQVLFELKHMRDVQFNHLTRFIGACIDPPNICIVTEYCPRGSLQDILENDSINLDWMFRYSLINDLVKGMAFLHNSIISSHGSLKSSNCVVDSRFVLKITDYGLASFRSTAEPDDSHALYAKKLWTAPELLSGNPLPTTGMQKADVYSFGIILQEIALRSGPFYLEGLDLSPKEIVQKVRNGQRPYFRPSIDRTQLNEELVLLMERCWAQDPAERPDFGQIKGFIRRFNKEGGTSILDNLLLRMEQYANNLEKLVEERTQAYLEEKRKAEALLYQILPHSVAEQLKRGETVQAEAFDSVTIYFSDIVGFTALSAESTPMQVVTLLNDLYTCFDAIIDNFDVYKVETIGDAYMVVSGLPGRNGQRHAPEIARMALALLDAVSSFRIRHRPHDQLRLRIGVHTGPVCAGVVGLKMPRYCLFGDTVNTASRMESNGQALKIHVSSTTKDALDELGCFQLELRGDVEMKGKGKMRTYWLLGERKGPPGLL
Procedure, shortened: as §1

[6] = target: T2, human pGC-A receptor (Homo sapiens, UniProt P16066); assay: cGMP generation in HEK293 cells overexpressing human pGC-A; type: cell-based; conditions: mean±SEM
T2 sequence (P16066 33-1061): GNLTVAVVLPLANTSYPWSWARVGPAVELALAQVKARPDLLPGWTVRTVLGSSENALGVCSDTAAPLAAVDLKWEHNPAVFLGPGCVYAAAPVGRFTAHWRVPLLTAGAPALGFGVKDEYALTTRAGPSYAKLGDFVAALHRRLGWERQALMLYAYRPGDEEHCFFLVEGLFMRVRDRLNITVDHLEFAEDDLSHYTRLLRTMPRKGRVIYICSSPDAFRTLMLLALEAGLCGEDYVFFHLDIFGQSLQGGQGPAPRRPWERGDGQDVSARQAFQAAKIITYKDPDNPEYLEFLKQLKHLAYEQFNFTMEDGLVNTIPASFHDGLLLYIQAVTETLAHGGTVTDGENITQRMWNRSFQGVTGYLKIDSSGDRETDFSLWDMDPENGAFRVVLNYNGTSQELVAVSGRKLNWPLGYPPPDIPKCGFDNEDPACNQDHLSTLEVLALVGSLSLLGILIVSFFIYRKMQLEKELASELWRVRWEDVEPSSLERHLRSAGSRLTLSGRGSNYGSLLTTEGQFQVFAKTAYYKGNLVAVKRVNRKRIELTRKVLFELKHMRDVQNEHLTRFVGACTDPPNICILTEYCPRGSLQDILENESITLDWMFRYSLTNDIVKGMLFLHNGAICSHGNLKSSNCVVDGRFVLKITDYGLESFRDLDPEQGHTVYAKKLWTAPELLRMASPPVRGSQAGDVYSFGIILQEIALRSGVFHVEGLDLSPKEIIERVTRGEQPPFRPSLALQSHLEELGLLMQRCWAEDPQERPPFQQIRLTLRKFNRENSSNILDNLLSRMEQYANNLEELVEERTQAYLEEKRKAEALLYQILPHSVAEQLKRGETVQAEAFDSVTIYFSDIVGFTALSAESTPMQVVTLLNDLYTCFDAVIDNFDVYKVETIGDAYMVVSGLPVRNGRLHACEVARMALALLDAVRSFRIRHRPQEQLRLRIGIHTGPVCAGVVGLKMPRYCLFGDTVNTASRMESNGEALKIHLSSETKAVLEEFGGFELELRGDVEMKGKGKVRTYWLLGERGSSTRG
Procedure, shortened: as §1

[7] = test system: human renal fibroblasts (HRFs); assay: cGMP generation in human primary renal fibroblasts; type: cell-based
Procedure, shortened: (§2)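 Primary human cardiac and renal fibroblasts, checked for purity by vimentin staining, were used at passages 4–8. Cells grown to 80% confluency were treated for 10 min with buffer (HBSS, 0.1% BSA, 2 mM HEPES, 0.5 mM IBMX) alone or with test compound at 10−8, 10−7 or 10−6 M. Cells were washed in PBS and lysed in 0.1 M HCl, and intracellular cGMP was measured by ELISA.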

[8] = test system: human renal fibroblasts (HRFs); assay: Fibroblast proliferation quantified by cell counting, HRFs; type: cell-based; conditions: 10^−6 M, TGFβ−1 5 ng/ml, 72 hours, trypan blue, Cedex XS Analyzer (Supplemental Table 2)
Procedure, shortened: (§3)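 Fibroblasts at passages 4–8, purity checked by vimentin immunostaining, were counted, seeded in complete medium and held overnight at 37 °C, 5% CO2. Medium was replaced with fresh medium containing TGFβ-1 (5 ng/ml) alone or with test compound (10−8, 10−7 or 10−6 M) for 8 or 72 h. Cells were then trypsinized, stained with 0.2% trypan blue and counted on an automated analyzer.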

[9] = test system: human cardiac fibroblasts (HCFs); assay: Differentiation to myofibroblasts; type: cell-based; conditions: 10^−6 M, TGFβ−1 5 ng/mL
Procedure, shortened: (§4)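 Fibroblasts were serum-starved in 0.01% FBS for 48 h, then given TGFβ-1 (5 ng/ml) with or without test compound (10−6 M) for 24, 48 and 72 h. For immunostaining, cells were fixed in 4% formaldehyde, permeabilised with 0.2% Triton X-100, and stained with anti-α-SMA (1:200, 4 °C overnight), a Texas Red secondary and DAPI; confocal images were scored as corrected total cell fluorescence. For western blots, NP-40 lysates were probed for α-SMA and normalised to GAPDH.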

[10] = test system: human renal fibroblasts (HRFs); assay: Differentiation to myofibroblasts; type: cell-based; conditions: 10^−6 M, TGFβ−1 5 ng/mL
Procedure, shortened: as §4

[11] = test system: human cardiac fibroblasts (HCFs); assay: Live-cell real-time proliferation imaging; type: cell-based; conditions: 10^−6 M, similar to vehicle (Supplemental Table 1)
[12] = test system: human cardiac fibroblasts (HCFs); assay: Fibroblast proliferation quantified by cell counting, HCFs; type: cell-based; conditions: 10^−6 M, TGFβ−1 5 ng/ml, 72 hours, trypan blue, Cedex XS Analyzer (Supplemental Table 2)
Procedure, shortened: as §3

[13] = test system: human cardiac fibroblasts (HCFs); assay: cGMP generation in human primary cardiac fibroblasts; type: cell-based; conditions: 10^−8, 10^−7 and 10^−6 M, 10 min, 0.5 mM IBMX, cGMP ELISA, vs vehicle
Procedure, shortened: as §2

[14] = test system: human renal fibroblasts (HRFs); assay: Live-cell real-time proliferation imaging; type: cell-based; conditions: 10^−6 M, similar to vehicle (Supplemental Table 1)
[15] = High = 455 pmol/kg/min IV infusion
[16] = Low = 4.55 pmol/kg/min IV infusion
[17] = Medium = 45.5 pmol/kg/min IV infusion
[18] = 48 and 72 hours (data not shown)
[19] = 24 hours, immunostaining and western blotting

natriuretic peptide clearance receptor (NPRC), tagged with green fluorescence protein, sequence (P17342 27-541): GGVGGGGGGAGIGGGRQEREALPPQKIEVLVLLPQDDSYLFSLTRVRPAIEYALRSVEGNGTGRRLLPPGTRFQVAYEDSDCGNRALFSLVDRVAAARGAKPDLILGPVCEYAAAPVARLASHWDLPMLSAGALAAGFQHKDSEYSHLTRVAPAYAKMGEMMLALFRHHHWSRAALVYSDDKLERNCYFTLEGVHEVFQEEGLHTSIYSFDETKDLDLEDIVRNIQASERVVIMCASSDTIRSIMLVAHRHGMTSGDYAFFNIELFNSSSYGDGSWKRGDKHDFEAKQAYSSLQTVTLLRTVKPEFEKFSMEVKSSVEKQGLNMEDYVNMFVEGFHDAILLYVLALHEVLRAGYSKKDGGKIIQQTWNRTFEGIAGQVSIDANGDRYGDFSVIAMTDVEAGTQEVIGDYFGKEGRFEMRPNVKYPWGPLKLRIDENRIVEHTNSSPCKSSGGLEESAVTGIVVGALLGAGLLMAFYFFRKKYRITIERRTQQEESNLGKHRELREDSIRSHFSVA

AlphaScreen signal [1]: 200
Substance: C53, the 53-AA intermediate form of proCNP processing (peptide)

Substance: NH2-GLSKGCFGLKLDRIGSMSGLGC-COOH [CNP, C-type natriuretic peptide, reference compound]
cGMP generation in parental HEK293 cells [2]: did not generate cGMP | UV (urine flow) [3, 15]: 9.8 ± 0.3 µL/min | UNaV (urinary sodium excretion rate) [3, 15]: 0.9±0.1 uEq/min | GFR (glomerular filtration rate) [3, 15]: 1.3 ± 0.1 mL/min | UV (urine flow) [3, 16]: 11.3 ± 1.0 µL/min | UNaV (urinary sodium excretion rate) [3, 16]: 0.8±0.1 uEq/min | GFR (glomerular filtration rate) [3, 16]: 1.2 ± 0.1 mL/min | ΔMAP (change in mean arterial pressure) [3, 16]: −0.9±0.9 mmHg | UV (urine flow) [3, 17]: 10.0 ± 0.9 µL/min | UNaV (urinary sodium excretion rate) [3, 17]: 0.7±0.1 uEq/min | GFR (glomerular filtration rate) [3, 17]: 1.2 ± 0.2 mL/min | ΔMAP (change in mean arterial pressure) [3, 17]: −1.9±0.5 mmHg | Plasma CNP-like levels (CLL) [4]: increased plasma CLL levels in a dose-dependent manner | cGMP generation in HEK293 pGC-B cells compared to vehicle [5]: significant cGMP generation

cGMP in HEK293 pGC-A cells ([6]; 10^−6 M): 1028±73 pmol/mL | cGMP in HEK293 pGC-A cells ([6]; 10^−8 M): 385±66 pmol/mL | cGMP in HEK293 pGC-A cells ([6]; 10^−10 M): 5±1 pmol/mL
Substance: b-type natriuretic peptide [BNP]

cGMP generation in HEK293 pGC-B cells compared to vehicle [5]: significant cGMP generation | pGC-B receptor potency compared to CNP ([5]; HEK293 pGC-B cells, 10^−10 to 10^−6 M, cGMP ELISA): no difference observed
Substance: NH2 - DLRVDTKSRAAWARLLQEHPNARKYKGANKKGLSKGCFGLKLDRIGSMSGLGC – COOH [C53]
Intracellular cGMP in HRFs ([7]; 10^−8, 10^−7 and 10^−6 M, 10 min, 0.5 mM IBMX, cGMP ELISA, vs vehicle, dose-dependent): increased intracellular cGMP levels | cGMP values in HRFs compared to HCFs ([7]; ratio HRFs/HCFs): 16 fold | cGMP generation in parental HEK293 cells [2]: did not generate cGMP | TGFβ−1 induced HRFs proliferation by cell counting [8]: suppressed TGFβ−1 induced proliferation | Reduction of differentiation of HCFs to myofibroblasts [9, 18]: not sustained | Differentiation of HCFs to myofibroblasts (α-SMA expression) [9, 19]: significantly reduced the differentiation | UV (urine flow) [3, 15]: 13.5 ± 2.0 µL/min | UNaV (urinary sodium excretion rate) [3, 15]: 1.1±0.3 uEq/min | GFR (glomerular filtration rate) [3, 15]: 1.1 ± 0.2 mL/min | ΔMAP (change in mean arterial pressure) [3, 15]: −3.7±2.6 mmHg | UV (urine flow) [3, 16]: 13.3 ± 2.0 µL/min | UNaV (urinary sodium excretion rate) [3, 16]: 0.9±0.2 uEq/min | GFR (glomerular filtration rate) [3, 16]: 1.2 ± 0.1 mL/min | ΔMAP (change in mean arterial pressure) [3, 16]: −0.5±1.0 mmHg | UV (urine flow) [3, 17]: 11.3 ± 0.8 µL/min | UNaV (urinary sodium excretion rate) [3, 17]: 1.0±0.1 uEq/min | GFR (glomerular filtration rate) [3, 17]: 1.5 ± 0.1 mL/min | ΔMAP (change in mean arterial pressure) [3, 17]: −1.4±1.1 mmHg | Reduction of differentiation of HRFs to myofibroblasts [10, 18]: not sustained | Differentiation of HRFs to myofibroblasts (α-SMA expression) [10, 19]: significantly reduced the differentiation | HCFs proliferation in the absence of TGFβ−1 stimulation [11]: had no effect on proliferation | Plasma CNP-like levels (CLL) [4]: increased plasma CLL levels in a dose-dependent manner | TGFβ−1 induced HCFs proliferation by cell counting [12]: suppressed TGFβ−1 induced proliferation | Intracellular cGMP in HCFs [13]: increased intracellular cGMP levels | HRFs proliferation in the absence of TGFβ−1 stimulation [14]: had no effect on proliferation

Source: article PMC6557127 (Journal of molecular and cellular cardiology, 2019)
